{"source": "ChEMBL document CHEMBL4130635", "about": "“2,4-Diaminoquinazolines as Dual Toll-like Receptor (TLR) 7/8 Modulators for the Treatment of Hepatitis B Virus” (J Med Chem, 2018)", "key": {"Cynomolgus monkey [1]": {"test_system": "Cynomolgus monkey", "assay": "Induction of G-CSF in cynomolgus monkey plasma at 9 mg/kg, po after 24 hrs by Luminex assay (reference value: 85 pg/ml)", "type": "functional, Macaca fascicularis", "procedure,_shortened": "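Healthy cynomolgus monkeys given single oral doses of 1, 3, 9 and 30 mg/kg, with a 2-week wash-out planned between doses. Systemic cytokine levels in plasma were sampled at 0.5, 1, 2, 4, 9 and 24 h postdose.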"}, "Plasma [2]": {"test_system": "Plasma", "assay": "Proinflammatory activity in C57BL/6J mouse plasma assessed as CXCL-1 levels at 3 mg/kg, po by multiplex assay (reference value: 230 pg/ml)", "type": "functional"}, "[3]": {"target": "TLR7 and TLR8 (Homo sapiens) (UniProt Q9NYK1+Q9NR97)", "assay": "Agonist activity at TLR7/8 in human PBMCs co-cultured with primary human hepatocytes infected with HBV genotype C for 12 days assessed as increase in IL-1Ra levels up to 5 uM measured after 42 days"}, "Cynomolgus monkey [4]": {"test_system": "Cynomolgus monkey", "assay": "Proinflammatory activity in cynomolgus monkey plasma assessed as IL-8 levels at 3 mg/kg, po after 24 hrs by Luminex assay (reference value: 430 pg/ml)", "type": "functional, Macaca fascicularis"}, "[5]": {"assay": "Ratio of drug level in Sprague-Dawley rat liver to plasma at 10 mg/kg, po"}, "Plasma [6]": {"test_system": "Plasma", "assay": "Anti-inflammatory activity in C57BL/6J mouse plasma assessed as IL-10 levels at 30 mg/kg, po by multiplex assay (reference value: 120 pg/ml)", "type": "functional", "procedure,_shortened": "(§1)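 Single oral gavage in 20% HP-β-CD to healthy C57BL/6 mice, groups of 15 at 0.3, 1, 3, 10 or 30 mg/kg. Three mice per group sacrificed at 0.5, 1, 2, 4 or 7 h. Plasma and liver cytokines by multiplex, maximum level reported, rounded to nearest multiple of 5.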"}, "Liver [7]": {"test_system": "Liver", "assay": "Anti-inflammatory activity in C57BL/6J mouse liver assessed as IL-10 levels at 1 mg/kg, po by multiplex assay (reference value: 2 pg/g)", "type": "functional", "procedure,_shortened": "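Mice (C57BL/6) got a single oral dose of 0.3–30 mg/kg in 20% HP-β-CD, in groups of 15. Three per group were sacrificed at 0.5, 1, 2, 4 or 7 h, and liver cytokines were measured by multiplex. Values were rounded to the nearest multiple of 5.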"}, "Cynomolgus monkey [8]": {"test_system": "Cynomolgus monkey", "assay": "Induction of ISG response in cynomolgus monkey plasma assessed as upregulation of Oas1b mRNA expression at 1 mg/kg, po after 24 hrs by Fluidigm RT-qPCR analysis (reference value: 1)", "type": "functional, Macaca fascicularis", "procedure,_shortened": "(§2)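 Cynomolgus monkeys, single oral doses of 1, 3, 9 and 30 mg/kg with a planned 2-week wash-out between doses. Systemic ISG (ISG15, Mx1, OAS1) mRNA was measured by Fluidigm RT-qPCR at 1, 2, 4, 8 and 24 h postdose.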"}, "Cynomolgus monkey [9]": {"test_system": "Cynomolgus monkey", "assay": "Proinflammatory activity in cynomolgus monkey plasma assessed as TNFalpha levels at 9 mg/kg, po after 24 hrs by Luminex assay (reference value: 285 pg/ml)", "type": "functional, Macaca fascicularis"}, "[10]": {"assay": "Cmax in cynomolgus monkey plasma at 3 mg/kg, po by LC-MS analysis", "type": "ADME, organism-based, Macaca fascicularis", "design": "dose 3 mg/kg, route oral", "procedure,_shortened": "(§3)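 Healthy cynomolgus monkeys received oral doses of 1, 3, 9 and 30 mg/kg, with a 2-week wash-out between doses. Systemic compound concentrations by LC−MS at 0.25, 0.5, 1, 2, 4, 8 and 24 h postdose.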"}, "Cynomolgus monkey [11]": {"test_system": "Cynomolgus monkey", "assay": "Upregulation of Tlr7 expression in cynomolgus monkey plasma at 1 mg/kg, po after 24 hrs by Fluidigm RT-qPCR analysis (reference value: 1.8)", "type": "functional, Macaca fascicularis"}, "Plasma [12]": {"test_system": "Plasma", "assay": "Induction of IFNalpha levels in C57BL/6J mouse plasma at 0.3 mg/kg, po by ELISA", "type": "functional, organism-based"}, "Cynomolgus monkey [13]": {"test_system": "Cynomolgus monkey", "assay": "Induction of ISG response in cynomolgus monkey plasma assessed as upregulation of Oas1b mRNA expression at 3 mg/kg, po after 24 hrs by Fluidigm RT-qPCR analysis (reference value: 1)", "type": "functional, Macaca fascicularis", "procedure,_shortened": "as §2"}, "Plasma [14]": {"test_system": "Plasma", "assay": "Proinflammatory activity in C57BL/6J mouse plasma assessed as TNFalpha levels at 3 mg/kg, po by multiplex assay (reference value: 70 pg/ml)", "type": "functional"}, "Plasma [15]": {"test_system": "Plasma", "assay": "Upregulation of IP-10 mRNA expression levels in C57BL/6J mouse plasma at 3 mg/kg, po by RT-qPCR analysis (reference value: 1)", "type": "functional"}, "[16]": {"assay": "AUC (0 to last) in C57BL/6J mouse liver at 30 mg/kg, po by LC-MS analysis", "type": "ADME, organism-based", "conditions": "in vivo", "procedure,_shortened": "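Healthy C57BL/6 mice were dosed once by mouth at 0.3, 1, 3, 10 or 30 mg/kg in 20% HP-β-CD, in groups of 15 per dose. Three mice per group were sacrificed at 0.5, 1, 2, 4 or 7 h, and plasma and liver compound levels were measured by LC–MS. Values were rounded to whole numbers.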"}, "Cynomolgus monkey [17]": {"test_system": "Cynomolgus monkey", "assay": "Proinflammatory activity in cynomolgus monkey plasma assessed as IL-6 levels at 1 mg/kg, po after 24 hrs by Luminex assay (reference value: 80 pg/ml)", "type": "functional, Macaca fascicularis"}, "Liver [18]": {"test_system": "Liver", "assay": "Anti-inflammatory activity in C57BL/6J mouse liver assessed as IL-10 levels at 3 mg/kg, po by multiplex assay (reference value: 2 pg/g)", "type": "functional", "procedure,_shortened": "as §1"}, "Cynomolgus monkey [19]": {"test_system": "Cynomolgus monkey", "assay": "Anti-inflammatory activity in cynomolgus monkey plasma assessed as IL-10 levels at 3 mg/kg, po after 24 hrs by Luminex assay (reference value: 195 pg/ml)", "type": "functional, Macaca fascicularis"}, "Plasma [20]": {"test_system": "Plasma", "assay": "Proinflammatory activity in C57BL/6J mouse plasma assessed as IL-6 levels at 10 mg/kg, po by multiplex assay (reference value: 505 pg/ml)", "type": "functional"}, "Plasma [21]": {"test_system": "Plasma", "assay": "Proinflammatory activity in C57BL/6J mouse plasma assessed as TNFalpha levels at 10 mg/kg, po by multiplex assay (reference value: 70 pg/ml)", "type": "functional"}, "Plasma [22]": {"test_system": "Plasma", "assay": "Induction of IFNalpha levels in C57BL/6J mouse plasma at 3 mg/kg, po by ELISA", "type": "functional"}, "Cynomolgus monkey [23]": {"test_system": "Cynomolgus monkey", "assay": "Activation of monocytes in cynomolgus monkey plasma assessed as upregulation of IL1Ra levels at 1 mg/kg, po after 24 hrs by Luminex assay (reference value: 320 pg/ml)", "type": "functional, Macaca fascicularis"}, "[24]": {"assay": "Solubility of the compound in FaSSIF", "type": "physicochemical"}, "Cynomolgus monkey [25]": {"test_system": "Cynomolgus monkey", "assay": "Induction of ISG response in cynomolgus monkey plasma assessed as upregulation of Isg15 mRNA expression at 3 mg/kg, po after 24 hrs by Fluidigm RT-qPCR analysis (reference value: 1)", "type": "functional, Macaca fascicularis", "procedure,_shortened": "as §2"}, "[26]": {"assay": "Plasma concentration in C57BL/6J mouse at 30 mg/kg, po by LC-MS analysis", "type": "ADME, organism-based", "conditions": "in vivo"}, "[27]": {"assay": "Cmax in cynomolgus monkey plasma at 1 mg/kg, po by LC-MS analysis", "type": "ADME, organism-based, Macaca fascicularis", "design": "dose 1 mg/kg, route oral", "procedure,_shortened": "as §3"}, "Plasma [28]": {"test_system": "Plasma", "assay": "Proinflammatory activity in C57BL/6J mouse plasma assessed as TNFalpha levels at 0.3 mg/kg, po by multiplex assay (reference value: 70 pg/ml)", "type": "functional, organism-based"}, "[29]": {"assay": "Metabolic stability in mouse liver microsomes assessed as compound metabolized at 1 uM after 15 mins", "type": "ADME, microsome", "conditions": "read-out: Drug metabolism", "procedure,_shortened": "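Mouse (M) or human (H) liver microsomes incubated with compound at 1 μM; percent metabolized after 15 min.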"}, "Plasma [30]": {"test_system": "Plasma", "assay": "Effect on cytokine profile in C57BL/6J mouse plasma assessed as IL-12p70 levels at 0.3 mg/kg, po by multiplex assay (reference value: 560 pg/ml)", "type": "functional", "procedure,_shortened": "as §1"}}, "note": "The source made the active and inactive calls. No cut-off for these calls is given here."}
{"smiles": "CCC[C@@H](CCO)Nc1nc(N)nc2c(F)cccc12", "values": [{"measurement": "Activity", "setting": "Cynomolgus monkey [1]", "result": 825, "unit": "pg/mL"}, {"measurement": "Activity", "setting": "Plasma [2]", "result": ">10000", "unit": "pg/mL"}, {"measurement": "Activity", "setting": "[3]", "result": "Active"}, {"measurement": "Activity", "setting": "Cynomolgus monkey [4]", "result": 1505, "unit": "pg/mL"}, {"measurement": "Kp", "setting": "[5]", "result": 16}, {"measurement": "Activity", "setting": "Plasma [6]", "result": 5170, "unit": "pg/mL"}, {"measurement": "Activity", "setting": "Liver [7]", "result": 535, "unit": "pg/g"}, {"measurement": "fold change (FC)", "setting": "Cynomolgus monkey [8]", "result": 180}, {"measurement": "Activity", "setting": "Cynomolgus monkey [9]", "result": 350, "unit": "pg/mL"}, {"measurement": "Cmax", "setting": "[10]", "result": 142, "unit": "ng/mL"}, {"measurement": "fold change (FC)", "setting": "Cynomolgus monkey [11]", "result": 4.8}, {"measurement": "Activity", "setting": "Plasma [12]", "result": "Below limit of detection"}, {"measurement": "fold change (FC)", "setting": "Cynomolgus monkey [13]", "result": 265}, {"measurement": "Activity", "setting": "Plasma [14]", "result": 1665, "unit": "pg/mL"}, {"measurement": "fold change (FC)", "setting": "Plasma [15]", "result": 2485}, {"measurement": "AUClast", "setting": "[16]", "result": 7160, "unit": "ng·h/g"}, {"measurement": "Activity", "setting": "Cynomolgus monkey [17]", "result": 75, "unit": "pg/mL"}, {"measurement": "Activity", "setting": "Liver [18]", "result": 1355, "unit": "pg/g"}, {"measurement": "Activity", "setting": "Cynomolgus monkey [19]", "result": 1615, "unit": "pg/mL"}, {"measurement": "Activity", "setting": "Plasma [20]", "result": ">10000", "unit": "pg/mL"}, {"measurement": "Activity", "setting": "Plasma [21]", "result": ">10000", "unit": "pg/mL"}, {"measurement": "Activity", "setting": "Plasma [22]", "result": 695, "unit": "pg/mL"}, {"measurement": "Activity", "setting": "Cynomolgus monkey [23]", "result": 805, "unit": "pg/mL"}, {"measurement": "solubility", "setting": "[24]", "result": "> 4000", "unit": "µg/mL"}, {"measurement": "fold change (FC)", "setting": "Cynomolgus monkey [25]", "result": 145}, {"measurement": "Cp", "setting": "[26]", "result": 35.7, "unit": "ng/mL"}, {"measurement": "Cmax", "setting": "[27]", "result": 38, "unit": "ng/mL"}, {"measurement": "Activity", "setting": "Plasma [28]", "result": "Below limit of detection"}, {"measurement": "metabolised at 0.25 h, 1 µM", "setting": "[29]", "result": 93, "unit": "%"}, {"measurement": "Activity", "setting": "Plasma [30]", "result": 470, "unit": "pg/mL"}]}
